“And” between values parts separate entries of the source, which are not always exact repeats. Equal entries are not always repeated. The source made the active and inactive calls.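 Rule for the calls: active = dose response lowering luminescence by over half the proteasome blocker control effect, potency within ten times top dose; inactive = change in the opposite direction, plus the rest.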
Tested on: not listed separately
Experiment: proteasome chymotrypsin-like activity inhibition in U2OS, dose response, counter-screen for HIF activator project, cell-based, luminescence, dry powder, set 3 (AID 493213)
Details: U2OS proteasome chymotrypsin-like activity, Proteasome-Glo luminescence; at 38 µM (top of the series)
How it was run: (§1)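 Assay system: U2OS cells. Input: 2,500 cells per well. Schedule: 24 h plating, 4 h compound exposure, 2 h room-temperature reagent. Compound dosing: 8-point 3-fold dilution series, 16.5 mM top stock. Replicates: duplicates. Technique: luminescence with 0.5X chymotrypsin-like Proteasome-Glo reagent.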

**Q.** With CC(Nc1nc(-c2ccccn2)nnc1-c1ccccc1)c1ccccc1 (centres undefined) as the molecule, how does the activity change, negative = inhibition read?
**A.** 22.8% (inactive)

**Q.** With OCC1CCN(Cc2ccc(O)c3ncccc23)CC1 as the molecule, how does the activity change, negative = inhibition read?
**A.** 51.9% (inactive)

**Q.** Which activity change, negative = inhibition does the source give for O=C(Nc1ncc(-c2ccccc2)o1)c1cc(-c2ccccc2)on1 here?
**A.** -53.8% (inactive)

**Q.** For CC1CN(Cc2ccc(O)c3ncccc23)CC(C)O1 (centres undefined), which activity change, negative = inhibition is on record?
**A.** 12% (inactive)

**Q.** For CC(C)(C)CCNc1nc(-c2ccccn2)nnc1-c1ccccc1, which activity change, negative = inhibition is on record?
**A.** 145% (inactive) and 67.4% (inactive)

**Q.** For Cn1c(-c2ccccc2)cnc1NC(=O)c1cc(-c2ccccc2)on1, which activity change, negative = inhibition is on record?
**A.** -10.3% (inactive)

**Q.** With Oc1ccc(CNC2Cc3ccccc3C2)c2cccnc12 as the molecule, how does the activity change, negative = inhibition read?
**A.** 26.4% (inactive)

**Q.** For c1ccc(-c2nnc(-c3ccccn3)nc2N2CCC(N3CCOCC3)CC2)cc1, which activity change, negative = inhibition is on record?
**A.** 16.5% (inactive)

**Q.** Which activity change, negative = inhibition does the source give for c1ccc(-c2cccc(CNc3nc(-c4ccccn4)nnc3-c3ccccc3)c2)cc1 here?
**A.** 26.9% (inactive)

**Q.** Which activity change, negative = inhibition does the source give for O=C(NCCCN1CCOCC1)c1cc(-c2ccccc2)on1 here?
**A.** -24.4% (inactive)

**Q.** For c1ccc(-c2nnc(-c3ccccn3)nc2NCCc2ccccn2)cc1, which activity change, negative = inhibition is on record?
**A.** 16.8% (inactive)

**Q.** Which activity change, negative = inhibition does the source give for O=C(c1cc(-c2ccccc2)on1)N1CCC(CO)CC1 here?
**A.** -22.3% (inactive)

**Q.** Which activity change, negative = inhibition does the source give for c1ccc(-c2nnc(-c3ccccn3)nc2N2CCN(c3ccncc3)CC2)cc1 here?
**A.** 10.3% (inactive)

**Q.** Which activity change, negative = inhibition does the source give for c1ccc(-c2nnc(-c3ccccn3)nc2Nc2nc3ccccc3s2)cc1 here?
**A.** 28.5% (inactive)

**Q.** For CN1CCN(C(=O)c2cc(-c3ccccc3)on2)CC1, which activity change, negative = inhibition is on record?
**A.** -34.5% (inactive)

**Q.** For c1ccc(CNc2nc(-c3ccccn3)nnc2-c2ccccc2)cc1, which activity change, negative = inhibition is on record?
**A.** 25.8% (inactive)

**Q.** Which activity change, negative = inhibition does the source give for O=C(NCc1ccccc1)c1cc(-c2ccccc2)on1 here?
**A.** -23.1% (inactive)

**Q.** For CC(C)(C)OC(=O)N1CCN(Cc2ccc(O)c3ncccc23)CC1, which activity change, negative = inhibition is on record?
**A.** 3.79% (inactive)

**Q.** With Cc1ccc(Nc2nc(-c3ccccn3)nnc2-c2ccccc2)cn1 as the molecule, how does the activity change, negative = inhibition read?
**A.** -25% (inactive)

**Q.** For O=C(Nc1nnc(-c2ccccc2)s1)c1cc(-c2ccccc2)on1, which activity change, negative = inhibition is on record?
**A.** -5.17% (inactive)

**Q.** For O=C(NCC1CCCCC1)c1cc(-c2ccccc2)on1, which activity change, negative = inhibition is on record?
**A.** -23.5% (inactive)

**Q.** With Clc1cccc(CNc2nc(-c3ccccn3)nnc2-c2ccccc2)c1 as the molecule, how does the activity change, negative = inhibition read?
**A.** 46.4% (inactive)

**Q.** For Oc1ccc(CNC2CCc3ccccc32)c2cccnc12 (centres undefined), which activity change, negative = inhibition is on record?
**A.** 81.7% (inactive)

**Q.** With c1ccc(-c2nnc(-c3ccccn3)nc2NCc2cccnc2)cc1 as the molecule, how does the activity change, negative = inhibition read?
**A.** 14.6% (inactive)

**Q.** With Cc1ccc(NC(=O)c2cc(-c3ccccc3)on2)cn1 as the molecule, how does the activity change, negative = inhibition read?
**A.** 14.5% (inactive)

**Q.** With O=C(c1cc(-c2ccccc2)on1)N1CCC(N2CCOCC2)CC1 as the molecule, how does the activity change, negative = inhibition read?
**A.** -8.89% (inactive)

**Q.** Which activity change, negative = inhibition does the source give for C[C@H](Nc1nc(-c2ccccn2)nnc1-c1ccccc1)C1CCCCC1 here?
**A.** 72.6% (inactive)

**Q.** Which activity change, negative = inhibition does the source give for Oc1ccc(CN2CCC(Cc3ccccc3)CC2)c2cccnc12 here?
**A.** 30.7% (inactive)

Tested on: U2OS proteasome chymotrypsin-like activity, Proteasome-Glo luminescence
Experiment: as above
Details: not given
How it was run: as §1

**Q.** Which AC50 does the source give for O=C(NCC1CC1)c1cc(-c2ccccc2)on1 here?
**A.** 33.7 µM

**Q.** With CN(C)CCNC(=O)c1cc(-c2ccccc2)on1 as the molecule, how does the AC50 read?
**A.** 33.4 µM

**Q.** With Cc1cccc(CNC(=O)c2cc(-c3ccccc3)on2)c1 as the molecule, how does the AC50 read?
**A.** 39.4 µM

**Q.** With c1ccc(-c2cnc(Nc3nc(-c4ccccn4)nnc3-c3ccccc3)s2)cc1 as the molecule, how does the AC50 read?
**A.** 2.42 µM

**Q.** For Cc1cccc(NC(=O)c2cc(-c3ccccc3)on2)n1, which AC50 is on record?
**A.** 17.3 µM

**Q.** With O=C(Nc1ccc2ccccc2n1)c1cc(-c2ccccc2)on1 as the molecule, how does the AC50 read?
**A.** 29.1 µM

**Q.** With O=C(Nc1ncc2ccccc2n1)c1cc(-c2ccccc2)on1 as the molecule, how does the AC50 read?
**A.** 28.1 µM

**Q.** With O=C(c1cc(-c2ccccc2)on1)N1CCN(c2ccncc2)CC1 as the molecule, how does the AC50 read?
**A.** 2.52 µM

**Q.** Which AC50 does the source give for O=C(NCCCO)c1cc(-c2ccccc2)on1 here?
**A.** 3.88 µM

**Q.** Which AC50 does the source give for CC(C)(C)CCNC(=O)c1cc(-c2ccccc2)on1 here?
**A.** 36.5 µM

**Q.** With CCCCNC(=O)c1cc(-c2ccccc2)on1 as the molecule, how does the AC50 read?
**A.** 21.5 µM

Source: PubChem BioAssay AID493213 (Broad Institute, 2011)
